The list is not random: actives were taken first. Their share in the collection is about 3.5%.
RGS4 inh = human RGS4 inhibition; P49798; B-score at 10 µM; 0.45% of 310,000 active; HEK293 M3R/RGS4 inducible, Fluo-4 calcium flux; stronger effect = higher value; triggered by carbachol at its EC20; AID 463165;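 active = B-score, a plate-corrected calcium signal, over three deviations above library mean, with baseline fluorescence within five deviations of library mean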;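 also: RGS4 expression induced by doxycycline in cells with stable M3 receptor; B-score is computed from the integrated fluorescence ratio over baseline after carbachol; higher B-score means a larger calcium signal and so more RGS4 inhibition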
Target sequence (P49798 whole entry, looked up): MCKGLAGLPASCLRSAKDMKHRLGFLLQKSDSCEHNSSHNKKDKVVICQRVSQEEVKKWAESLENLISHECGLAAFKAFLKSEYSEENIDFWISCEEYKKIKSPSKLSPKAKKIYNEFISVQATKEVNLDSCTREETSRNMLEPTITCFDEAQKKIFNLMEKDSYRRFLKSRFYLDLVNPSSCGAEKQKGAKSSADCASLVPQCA
MrgX1 antag = human MrgX1 receptor antagonism, primary screen. Q96LB2. MRGX1-HEK293 calcium flux, Fluo-4, BAM8-22 antagonism; stronger effect = lower value. B-score at 10 µM. 1.3% of 310,000 active. AID 588676;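 active = calcium-response B-score plate-corrected more than 3 library SD below zero, starting fluorescence within 5 deviations, no agonist response on first addition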;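 also: peak minus trough fluorescence over baseline after final BAM8-22 challenge near maximal dose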
RGS4 pot = potentiators or activators of RGS4; AID 463111; HEK293 M3R/inducible RGS4, carbachol calcium flux Fluo4; stronger effect = lower value; B-score at 10 µM; 0.92% of 310,000 active;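 active = B-score of the integrated calcium signal more than 4 SD below the library mean, with starting fluorescence not abnormally high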;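 also: negative B-score means reduced calcium response which marks RGS4 activation or potentiation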
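Also added: carbachol at ECmax as muscarinic agonist stimulus; Assay system: HEK293 cells with stable M3R and inducible RGS4; Timing: overnight RGS4 induction, 30 min dye load 37 °C, 20 min compound RT; Measured by: Fluo4-AM (2 µM) calcium-flux fluorescence, kinetic read.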
MrgX1 PAM = human MrgX1 positive allosteric modulation, primary screen. 0.63% of 310,000 active. Q96LB2. B-score at 10 µM. MrgX1-HEK293, Fluo-4 calcium flux, FDSS; stronger effect = higher value. AID 588675;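 active = plate-corrected calcium response at least 3 library SD above typical, normal starting fluorescence, not activating the receptor alone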;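 also: compound read alongside a low EC10 to EC30 dose of BAM8-22 agonist; peak minus trough fluorescence over baseline measured at the second addition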
MrgX1 agonist = agonists of human MrgX1 receptor. B-score at 10 µM. MrgX1-HEK293 cells, Fluo-4 calcium fluorescence, agonist mode; stronger effect = higher value. 0.44% of 310,000 active. Q96LB2. AID 588627;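 active = calcium response B-score plate-corrected fluorescence ratio at least 3 library SD, with starting fluorescence B-score inside 5 SD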
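Material: HEK293 cells stably expressing human MrgX1 receptor | Quantity: 15,000 cells per well | Times: Cells plated overnight, dye loaded 0.5 h 37 °C, 0.5 h room temperature | Measured by: Kinetic Fluo-4 NW fluorescence of intracellular calcium | Control set: Positive and negative controls per plate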
* hit, by the source's call; i = inactive; x = no result shown.

SMILES	RGS4 inh	MrgX1 antag	RGS4 pot	MrgX1 PAM	MrgX1 agonist
CCOc1ccc(CCNC(=O)COn2nnc3ccc(S(=O)(=O)N4CCOCC4)cc32)cc1OCC	i	i	i	i	i
Cc1cc(C)c2nc(-c3ccncc3)cc(C(=O)N3CCN(Cc4ccccc4Cl)CC3)c2c1	i	i	-7.4*	i	i
CN(CC(=O)NCc1ccc(F)cc1)CC(=O)Nc1ccc(Cl)c(C(F)(F)F)c1	i	-5.6*	i	i	i
Cc1ccc(NC(=O)C(=O)NCC2CCCN2S(=O)(=O)c2cccs2)cc1 (stereo unspecified)	i	i	i	i	i
CCOc1ccc(NC(=O)c2ccc(N3CC4CC(C3)c3cccc(=O)n3C4)c(N)c2)cc1 (stereo unspecified)	i	i	i	i	i
Cc1noc(C)c1CSCC(=O)Nc1nc2ccc(F)cc2s1	i	i	i	i	i
CCN(CC)c1ccc(/C=C/c2ccc3ccc(OC)cc3[n+]2CC)cc1	i	-9.3*	-8.5*	i	i
COc1ccc(CCNC(=O)Cn2c(=O)n(CCCC(=O)NCc3ccco3)c(=O)c3sccc32)cc1OC	i	i	i	6.4*	i
FC(F)(F)c1cccc(NC(=S)Nc2ccc(Cl)c(Cl)c2)c1	i	-8.4*	i	i	i
O=C(C1CCN(S(=O)(=O)c2ccc(F)cc2)CC1)N1CCCC(C(F)(F)F)C1 (stereo unspecified)	i	i	i	i	i
Cc1cc(OCC(=O)NCC(c2cccs2)N2CCOCC2)ccc1C(C)C (stereo unspecified)	i	i	i	i	i
COc1ccc(C(=S)N2CCN(c3ccccc3C)CC2)cc1	i	i	i	i	i
CC(OC(=O)CCCN=C1NS(=O)(=O)c2ccccc21)C(=O)Nc1ccccc1F (stereo unspecified)	i	i	i	i	i
Cc1ccc2cc(CN(C(=O)c3ccco3)c3cccc(C)c3C)c(=O)[nH]c2c1	i	i	i	i	i
N=C1/C(=C\c2ccc(SCc3ccccc3)o2)C(=O)N=C2SC=NN12	i	i	i	8.7*	i
CC(C)c1ccc(S(=O)(=O)/N=C2/C=C(Sc3ncn[nH]3)C(=O)c3ccccc32)cc1	x	i	x	8.6*	i
Cc1cccc(OCC(O)Cn2c(N3CCCCC3)nc3c2c(=O)n(C)c(=O)n3C)c1 (stereo unspecified)	i	i	i	7.2*	i
CCOCCCNC(=O)C(NC(=O)Cc1cccs1)c1ccc(OC)cc1 (stereo unspecified)	i	i	i	i	i
CSc1nnc(C)c(/C=C/Nc2ccc(F)cc2F)n1	i	i	i	i	i
CCOc1ccccc1NCc1nnc(-c2ccccc2)o1	i	i	-7.5*	i	i
COc1cc(/C=N/NC(=O)NC23CC4CC(CC(C4)C2)C3)ccc1OCC(N)=O	i	i	-8.1*	i	i
O=C(O)c1cccc(-c2ccc(/C=C3/SC(=Nc4ccccc4)N(Cc4cccnc4)C3=O)o2)c1	i	-5.1*	i	i	i
CCOc1ccccc1CN1CCCC(C(=O)Nc2cccc(-n3cccn3)c2)C1 (stereo unspecified)	i	i	-7*	i	i
Cc1ccc2c(C(=O)CCl)c(C)[nH]c2c1	i	i	i	8.2*	i
CC1=C(C)CC(C(=O)NC2CCN(C(C)C)CC2)C(C(=O)O)C1 (stereo unspecified)	i	i	i	i	i
SMILES	RGS4 inh	MrgX1 antag	RGS4 pot	MrgX1 PAM	MrgX1 agonist
CC(Oc1cc2oc(=O)c3c(c2cc1Cl)CCCC3)C(=O)NCCN1CCOCC1 (stereo unspecified)	i	i	i	i	i
O=C(CC(Sc1ccc(Br)cc1)C(=O)O)c1ccc(Br)cc1 (stereo unspecified)	6.9*	i	i	i	i
COCC(=O)NNC(=S)Nc1cccc(C)c1C	i	-5.1*	i	i	i
CC(C)NC[C@H](O)COc1ccc(CC(N)=O)cc1	x	i	x	i	i
CCS(=O)(=O)C1=NN2C(=N)/C(=C\c3ccc(OC(=O)c4ccco4)c(Br)c3)C(=O)N=C2S1	i	i	i	i	73*
CCn1c2ccc(C)cc2c2nnc(NN)nc21	i	i	i	i	29*

Bioassay records as filed in PubChem.
